Results as given in PMC10449099 (The Journal of Pharmacology and Experimental Therapeutics, 2023).

How the values were obtained:
[1] = system: hKir6.1 mutations, particularly V65M, C176S and E189K; experiment: DiBAC4; type: cell-based, human; settings: for sensitivity of mutation-caused hyperpolarization to reversal by inhibitor: basal activity without KCO, hKir6.1 mutations, particularly V65M, C176S, E189K
In short: (§1)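 Stable landing-pad HEK293 lines expressing hKir6.1/hSUR2B mutants were induced with doxycycline (4 μg/ml) and grown 1 day on poly-L-lysine. Cells were washed in low-K buffer (1 mM KCl, HEPES, pH 7.4), then incubated ≥30 min with 3 μM DiBAC4(3) plus blocker (glibenclamide, repaglinide or PNU37883A), without opener. Cells were segmented by red fluorescence, background-subtracted and mean-intensity averaged over duplicate images.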

[2] = system: cardiac function; settings: ref Humphrey et al., 1996; cited from earlier work
[3] = system: hSUR2B mutations (A478V, R1154Q, indel1055); experiment: DiBAC4; type: cell-based, human; settings: for reversal of mutation-caused hyperpolarization by inhibitor: basal activity without KCO, hSUR2B A478V, R1154Q, indel1055
In short: as §1

[4] = target: Kir6.1[D338E] (Homo sapiens, UniProt O60706+Q15842, D338E); experiment: DiBAC4; type: cell-based; settings: basal activity without KCO; printed hKir6.1[G338E]
[5] = target: hKir6.1[A46V] (Homo sapiens, UniProt O60706+Q15842, A46V); experiment: DiBAC4; type: cell-based; settings: basal activity without KCO
In short: as §1

[6] = target: hKir6.1[V65M]/hSUR2B (Homo sapiens, UniProt O60706+Q15842, V65M); experiment: Thallium flux assay, Kir6.1[V65M] stable cells; type: cell-based; settings: for activation of Tl influx by KCO: KCOs at presumably maximal concentrations, compared with WT
[7] = target: hKir6.1/hSUR2B[R1154Q] (Homo sapiens, UniProt O60706+Q15842, R1154Q); experiment: Thallium flux assay, SUR2B[R1154Q] stable cells; type: cell-based; settings: KCOs at presumably maximal concentrations
In short: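 Doxycycline-induced stable HEK293 cells on poly-L-lysine were loaded 1 h with Fluozin-2 in HBSS. […] Ex 485/em 528 nm was read every 2 s for 2 min, with Tl+ added at 20 s. Blank-subtracted, pre-Tl-normalized traces were fit single-exponentially, giving initial rate at t=0; n = 3–4.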

[8] = target: T1, WT hKir6.1/hSUR2B (Homo sapiens, UniProt O60706+Q15842); type: cell-based; settings: for activation of Tl influx by KCO: KCOs at presumably maximal concentrations
[9] = target: T1, WT hKir6.1/hSUR2B; experiment: DiBAC4; type: cell-based; settings: WT cells
In short: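 WT hKir6.1/hSUR2B and untransfected landing-pad HEK293 cells were loaded ≥30 min with 3 μM DiBAC4(3) in 1 mM K+ buffer. […] Background-subtracted mean cell fluorescence was normalized to untreated cells, n = 4–6. K conductance was estimated with a simplified Goldman-Hodgkin-Katz equation.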

[10] = target: hKir6.1[C176S]/hSUR2B (Homo sapiens, UniProt O60706+Q15842, C176S); experiment: Thallium flux assay, Kir6.1[C176S] stable cells; type: cell-based
[11] = system: hKir6.1/hSUR2B with hSUR2B mutations (A478V, indel1055, R1154Q, R1154W); experiment: Thallium flux assay, all cell lines with hSUR2B mutations; type: cell-based, human; settings: all hSUR2B mutant cell lines
In short: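 Doxycycline-induced stable hKir6.1/hSUR2B-mutant HEK293 cells on poly-L-lysine were loaded 1 h with Fluozin-2 in HBSS. […] Ex 485/em 528 nm was read every 2 s for 2 min, with Tl+ added at 20 s. Blank-subtracted traces normalized to pre-Tl fluorescence were fit with a single exponential; initial rate was the derivative at t=0.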

[12] = target: hKir6.1[E189K]/hSUR2B (Homo sapiens, UniProt O60706+Q15842, E189K); experiment: Thallium flux assay, Kir6.1[E189K] stable cells; type: cell-based
[13] = target: hKir6.1[D338E]/hSUR2B (Homo sapiens, UniProt O60706+Q15842, D338E); experiment: Thallium flux assay, Kir6.1[D338E] stable cells; type: cell-based
[14] = target: hSUR2B[R1154W] (Homo sapiens, UniProt O60706+Q15842, R1154W); experiment: DiBAC4; type: cell-based; settings: basal activity without KCO
In short: as §1

[15] = target: Kir6.1/SUR2B[R1154Q] mutant channels (Homo sapiens, UniProt O60706+Q15842, R1154Q); experiment: Whole-cell patch-clamp, stably transfected R1154Q mutant channels; type: cell-based
[16] = target: hKir6.1[A46V]/hSUR2B (Homo sapiens, UniProt O60706+Q15842, A46V); experiment: Thallium flux assay, Kir6.1[A46V] stable cells; type: cell-based
[17] = system: SUR2[A478V] mice; settings: ref McClenaghan et al., 2020b; cited from earlier work
[18] = system: gastric motility; settings: ref York et al., 2020; cited from earlier work
[19] = target: WT Kir6.1/SUR2B channels (Homo sapiens, UniProt O60706+Q15842); experiment: Whole-cell patch-clamp, stably transfected WT channels; type: cell-based; settings: Vm -60 mV
[20] = most SUR2B CS mutations, basal activity

hKir6.1[A46V], sequence (Q15842 whole entry A46V): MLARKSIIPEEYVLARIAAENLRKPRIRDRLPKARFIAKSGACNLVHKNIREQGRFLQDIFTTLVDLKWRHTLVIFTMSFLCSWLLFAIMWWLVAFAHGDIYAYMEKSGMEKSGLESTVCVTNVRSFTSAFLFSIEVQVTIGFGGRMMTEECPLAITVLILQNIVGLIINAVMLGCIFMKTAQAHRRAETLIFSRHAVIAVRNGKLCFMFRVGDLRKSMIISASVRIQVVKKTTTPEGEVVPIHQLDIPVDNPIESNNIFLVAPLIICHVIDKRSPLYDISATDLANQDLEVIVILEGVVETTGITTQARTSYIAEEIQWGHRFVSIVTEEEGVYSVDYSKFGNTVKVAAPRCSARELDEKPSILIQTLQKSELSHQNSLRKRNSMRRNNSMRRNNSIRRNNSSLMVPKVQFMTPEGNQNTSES
hKir6.1[A46V], sequence (O60706 1-1549 isoform O60706-2, stated change not applied): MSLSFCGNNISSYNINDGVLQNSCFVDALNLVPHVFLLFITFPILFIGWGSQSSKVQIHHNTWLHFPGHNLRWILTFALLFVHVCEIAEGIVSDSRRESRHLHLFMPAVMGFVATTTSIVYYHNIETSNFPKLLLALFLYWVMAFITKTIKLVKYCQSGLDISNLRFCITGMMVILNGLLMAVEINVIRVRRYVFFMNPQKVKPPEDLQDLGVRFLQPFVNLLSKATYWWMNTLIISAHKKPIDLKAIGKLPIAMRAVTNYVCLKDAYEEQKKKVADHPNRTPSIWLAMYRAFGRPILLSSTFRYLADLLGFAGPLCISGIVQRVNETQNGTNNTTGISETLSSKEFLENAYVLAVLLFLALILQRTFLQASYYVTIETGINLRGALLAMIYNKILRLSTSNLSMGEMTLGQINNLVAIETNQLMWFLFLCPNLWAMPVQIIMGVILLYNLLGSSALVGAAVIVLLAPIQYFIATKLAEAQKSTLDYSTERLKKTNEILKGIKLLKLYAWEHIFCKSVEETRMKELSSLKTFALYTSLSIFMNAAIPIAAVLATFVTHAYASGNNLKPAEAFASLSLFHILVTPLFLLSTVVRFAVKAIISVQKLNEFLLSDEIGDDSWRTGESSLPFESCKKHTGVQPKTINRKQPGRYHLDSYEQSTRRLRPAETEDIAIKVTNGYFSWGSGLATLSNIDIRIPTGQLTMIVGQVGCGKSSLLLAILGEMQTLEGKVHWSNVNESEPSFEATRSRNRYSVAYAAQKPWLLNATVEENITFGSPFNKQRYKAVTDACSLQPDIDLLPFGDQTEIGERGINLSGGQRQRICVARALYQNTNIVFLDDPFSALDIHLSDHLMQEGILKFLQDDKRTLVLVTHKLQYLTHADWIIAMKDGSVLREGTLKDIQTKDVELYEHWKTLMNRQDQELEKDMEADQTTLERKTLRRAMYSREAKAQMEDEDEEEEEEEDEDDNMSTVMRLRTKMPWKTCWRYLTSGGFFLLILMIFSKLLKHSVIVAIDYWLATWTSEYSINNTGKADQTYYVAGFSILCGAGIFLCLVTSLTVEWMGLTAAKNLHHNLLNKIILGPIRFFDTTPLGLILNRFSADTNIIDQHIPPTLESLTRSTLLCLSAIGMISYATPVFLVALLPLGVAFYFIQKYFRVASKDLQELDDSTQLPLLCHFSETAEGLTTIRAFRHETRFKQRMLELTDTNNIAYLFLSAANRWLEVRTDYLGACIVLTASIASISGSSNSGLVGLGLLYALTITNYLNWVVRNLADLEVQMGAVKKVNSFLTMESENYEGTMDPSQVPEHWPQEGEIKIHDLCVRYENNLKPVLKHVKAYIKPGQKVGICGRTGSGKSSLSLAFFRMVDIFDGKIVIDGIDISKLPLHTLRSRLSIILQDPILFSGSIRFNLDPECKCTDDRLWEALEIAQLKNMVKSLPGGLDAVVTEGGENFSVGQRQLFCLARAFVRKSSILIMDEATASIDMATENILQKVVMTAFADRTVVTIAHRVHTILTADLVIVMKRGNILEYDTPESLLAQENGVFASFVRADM
hKir6.1[V65M]/hSUR2B, sequence (Q15842 whole entry V65M): as the sequence (Q15842 whole entry A46V) above, with V46A, V65M counted along it
hKir6.1[V65M]/hSUR2B, sequence (O60706 1-1549 isoform O60706-2, stated change not applied): as the sequence (O60706 1-1549 isoform O60706-2, stated change not applied) above
hKir6.1[D338E]/hSUR2B, sequence (Q15842 whole entry D338E): as the sequence (Q15842 whole entry A46V) above, with V46A, D338E counted along it
hKir6.1[D338E]/hSUR2B, sequence (O60706 1-1549 isoform O60706-2, stated change not applied): as the sequence (O60706 1-1549 isoform O60706-2, stated change not applied) above
hKir6.1[E189K]/hSUR2B, sequence (Q15842 whole entry E189K): as the sequence (Q15842 whole entry A46V) above, with V46A, E189K counted along it
hKir6.1[E189K]/hSUR2B, sequence (O60706 1-1549 isoform O60706-2, stated change not applied): as the sequence (O60706 1-1549 isoform O60706-2, stated change not applied) above
hKir6.1/hSUR2B[R1154Q], sequence (Q15842 whole entry): as the sequence (Q15842 whole entry A46V) above, with V46A counted along it
hKir6.1/hSUR2B[R1154Q], sequence (O60706 1-1549 isoform O60706-2 R1154Q): as the sequence (O60706 1-1549 isoform O60706-2, stated change not applied) above, with R1154Q counted along it
T1 sequence (Q15842 whole entry): as the sequence (Q15842 whole entry A46V) above, with V46A counted along it
T1 sequence (O60706 1-1549 isoform O60706-2): as the sequence (O60706 1-1549 isoform O60706-2, stated change not applied) above
hKir6.1[C176S]/hSUR2B, sequence (Q15842 whole entry C176S): as the sequence (Q15842 whole entry A46V) above, with V46A, C176S counted along it
hKir6.1[C176S]/hSUR2B, sequence (O60706 1-1549 isoform O60706-2, stated change not applied): as the sequence (O60706 1-1549 isoform O60706-2, stated change not applied) above
hKir6.1[A46V]/hSUR2B, sequence (Q15842 whole entry A46V): as the sequence (Q15842 whole entry A46V) above
hKir6.1[A46V]/hSUR2B, sequence (O60706 1-1549 isoform O60706-2, stated change not applied): as the sequence (O60706 1-1549 isoform O60706-2, stated change not applied) above
Kir6.1/SUR2B[R1154Q] mutant channels, sequence (Q15842 whole entry): as the sequence (Q15842 whole entry A46V) above, with V46A counted along it
Kir6.1/SUR2B[R1154Q] mutant channels, sequence (O60706 1-1549 isoform O60706-2 R1154Q): as the sequence (O60706 1-1549 isoform O60706-2, stated change not applied) above, with R1154Q counted along it
Kir6.1[D338E], sequence (Q15842 whole entry D338E): as the sequence (Q15842 whole entry A46V) above, with V46A, D338E counted along it
Kir6.1[D338E], sequence (O60706 1-1549 isoform O60706-2, stated change not applied): as the sequence (O60706 1-1549 isoform O60706-2, stated change not applied) above
WT Kir6.1/SUR2B channels, sequence (Q15842 whole entry): as the sequence (Q15842 whole entry A46V) above, with V46A counted along it
WT Kir6.1/SUR2B channels, sequence (O60706 1-1549 isoform O60706-2): as the sequence (O60706 1-1549 isoform O60706-2, stated change not applied) above
hSUR2B[R1154W], sequence (Q15842 whole entry): as the sequence (Q15842 whole entry A46V) above, with V46A counted along it
hSUR2B[R1154W], sequence (O60706 1-1549 isoform O60706-2 R1154W): as the sequence (O60706 1-1549 isoform O60706-2, stated change not applied) above, with R1154W counted along it

C1CCC(N=C(NC23CC4CC(CC(C4)C2)C3)N2CCOCC2)CC1.Cl [PNU37883A]
inhibition of basal Kir6.1 mutation activities, comparison ([1]; at saturating doses): more effective than glibenclamide or repaglinide | sensitivity of mutation-caused hyperpolarization to reversal by inhibitor [1]: very poorly sensitive | effects on cardiac function [2]: Fatal effects | reversal of mutation-caused hyperpolarization by inhibitor [3]: readily reversed | sensitivity of mutation-caused hyperpolarization to reversal by inhibitor [4]: uniquely insensitive | reversal of mutation-caused hyperpolarization by inhibitor [5]: readily reversed

CC1(C)Oc2ccc(C#N)cc2C(N2CCCC2=O)C1O (centres unmarked) [cromakalim]
activation of Tl influx by KCO ([6]; hKir6.1[V65M]): enhanced activation | activation of Tl influx by KCO [7]: not activated | activation of Tl influx by KCO ([8]; WT): activated

CC1=NS(=O)(=O)c2cc(Cl)ccc2N1 [diazoxide]
concentrations generating clear KATP-dependent hyperpolarization signals ([9]; 1 mM [K+]o): above 1 μM | effect on membrane potential (DiBAC4(3) fluorescence) ([9]; 1 mM [K+]o): dose-dependently hyperpolarized | activation of Tl influx by KCO ([6]; hKir6.1[V65M]): measurable activation | activation of Tl influx by KCO [7]: not activated | activation of Tl influx by KCO ([8]; WT): no effect

C=C[C@@]1(C)CC(=O)[C@]2(O)[C@@]3(C)[C@@H](O)CCC(C)(C)[C@@H]3[C@H](O)[C@H](OC(C)=O)[C@@]2(C)O1 [forskolin]
effect of forskolin on membrane potential (DiBAC4(3)) ([9]; 10 μM forskolin): significant hyperpolarization | Tl-influx rate with forskolin ([10]; hKir6.1[C176S], 10 μM forskolin): increased | Tl-influx rate with forskolin ([6]; hKir6.1[V65M], 10 μM forskolin): increased | response of Tl-influx rate to forskolin ([11]; 10 μM forskolin): essentially insensitive | Tl-influx rate with forskolin ([12]; hKir6.1[E189K], 10 μM forskolin): increased | Tl-influx rate with forskolin ([13]; hKir6.1[D338E], 10 μM forskolin): increased | Tl influx signal with forskolin ([8]; WT, 10 μM forskolin): failed to generate measurable

COc1ccc(Cl)cc1C(=O)NCCc1ccc(S(=O)(=O)NC(=O)NC2CCCCC2)cc1 [glibenclamide]
sensitivity of mutation-caused hyperpolarization to reversal by inhibitor [14]: uniquely insensitive | Hill coefficient, glibenclamide inhibition ([10]; Kir6.1[C176S], 100 μM pinacidil, fit with eq. 4): 1.1 ± 0.5 | sensitivity of mutation-caused hyperpolarization to reversal by inhibitor [1]: very poorly sensitive | Hill coefficient, glibenclamide inhibition ([6]; Kir6.1[V65M], 100 μM pinacidil, fit with eq. 4): 1.8 ± 0.8 | glibenclamide sensitivity (IPin+Glib/IPin) compared with WT ([15]; pinacidil-activated current): markedly reduced | Hill coefficient, glibenclamide inhibition ([16]; 100 μM pinacidil, fit with eq. 4): 1.9 ± 0.3 | Hill coefficient, glibenclamide inhibition ([12]; Kir6.1[E189K], 100 μM pinacidil, fit with eq. 4): 1.0 ± 0.2 | effect on CS-associated cardiovascular abnormalities [17]: reversed CS-associated cardiovascular abnormalities | reversal of mutation-caused hyperpolarization by inhibitor [3]: readily reversed | glibenclamide concentration that effectively blocked basal activity [3, 20]: 100 to 300 nM | glibenclamide concentration that markedly inhibited ([3]; most SUR2 CS mutations): < 100 nM | effect on gastric motility [18]: restored gastric motility | Hill coefficient, glibenclamide inhibition ([13]; Kir6.1[D338E], 100 μM pinacidil, fit with eq. 4): 1.5 ± 0.4 | reversal of mutation-caused hyperpolarization by inhibitor [5]: readily reversed | Hill coefficient, glibenclamide inhibition ([8]; WT, 100 μM pinacidil, fit with eq. 4): 2.9 ± 6.0

O=C(NCCO[N+](=O)[O-])c1cccnc1 [nicorandil]
activation of Tl influx by KCO ([6]; hKir6.1[V65M]): measurable activation | activation of Tl influx by KCO [7]: not activated | activation of Tl influx by KCO ([8]; WT): only activated by pinacidil and cromakalim

CC(N/C(=N\C#N)Nc1ccncc1)C(C)(C)C (centres unmarked) [pinacidil]
DiBAC4(3) signal changes at 10 μM pinacidil ([9]; 10 μM pinacidil): almost saturated | effect on membrane potential (DiBAC4(3) fluorescence) ([9]; 1 mM [K+]o): dose-dependently hyperpolarized | potency of hyperpolarization, comparison ([9]; 1 mM [K+]o): more potent than diazoxide | share of the DiBAC4(3) signal change that occurs at <3 μM pinacidil ([9]; <3 μM pinacidil, activation of <20% of maximal WT conductance): ~80% | maximum channel activity with pinacidil compared with WT ([10]; Kir6.1[C176S], Tl influx dose-response): much higher | Hill coefficient, pinacidil activation ([10]; Kir6.1[C176S], fit with eq. 3): 1.2 ± 0.1 | channel activity at very high concentration of pinacidil ([6]; Kir6.1[V65M], 300 μM pinacidil): slightly decreased | Hill coefficient, pinacidil activation ([6]; Kir6.1[V65M], fit with eq. 3): 1.2 ± 0.0 | activation of Tl influx by KCO ([6]; hKir6.1[V65M]): enhanced activation | increase of whole-cell current by pinacidil (IPin/IBasal) [19]: ~150 fold | response of Tl-influx rate to pinacidil activation ([11]; pinacidil 100 μM): essentially insensitive | activation of Tl influx by KCO [7]: not activated | increase of whole-cell current by pinacidil (IPin/IBasal) ([15]; Vm -60 mV): ~10 fold | Hill coefficient, pinacidil activation ([16]; fit with eq. 3): 1.9 ± 0.2 | Hill coefficient, pinacidil activation ([12]; Kir6.1[E189K], fit with eq. 3): 1.3 ± 0.4 | Hill coefficient, pinacidil activation ([13]; Kir6.1[D338E], fit with eq. 3): 1.7 ± 0.1 | pinacidil concentration at which Tl influx activation reached maximum ([8]; WT channels): 100 µM | activation of Tl influx by KCO ([8]; WT): activated | Hill coefficient, pinacidil activation ([8]; WT, fit with eq. 3): 2.6 ± 1.0

CCOc1cc(CC(=O)N[C@@H](CC(C)C)c2ccccc2N2CCCCC2)ccc1C(=O)O [repaglinide]
sensitivity of mutation-caused hyperpolarization to reversal by inhibitor [1]: very poorly sensitive | reversal of mutation-caused hyperpolarization by inhibitor [3]: readily reversed | block of basal activity compared with glibenclamide [3, 20]: more effectively | reversal of mutation-caused hyperpolarization by inhibitor [5]: readily reversed
